High-throughput results deposited in PubChem BioAssay by several laboratories.
KCNK3 inh: human KCNK3 channel inhibition, primary screen; O14649; CHO-KCNK3 thallium flux, FluxOR fluorescence; active compounds read low; B-score at 10 µM; hit rate 0.84% among 340,000; AID 602410;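 active means B-score under library mean minus 4 SD, starting fluorescence ratio at most library mean plus 5 SD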;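 further: more negative B-score means stronger inhibition of thallium flux through KCNK3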
hERG rescue: hERG (human) protection from proarrhythmic block | Q12809 | CHO-hERG, FluxOR thallium flux, dofetilide IC70 present | activation (rescue from dofetilide block), less the hit threshold, % at 10 µM | AID 1511 | hit rate 0.51% among 310,000;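 active means activation above the mean of controls blocked by dofetilide plus 5 SD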;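 further: thallium influx through hERG after potassium depolarization seen as dye fluorescence rise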
Target sequence (Q12809 whole entry, looked up): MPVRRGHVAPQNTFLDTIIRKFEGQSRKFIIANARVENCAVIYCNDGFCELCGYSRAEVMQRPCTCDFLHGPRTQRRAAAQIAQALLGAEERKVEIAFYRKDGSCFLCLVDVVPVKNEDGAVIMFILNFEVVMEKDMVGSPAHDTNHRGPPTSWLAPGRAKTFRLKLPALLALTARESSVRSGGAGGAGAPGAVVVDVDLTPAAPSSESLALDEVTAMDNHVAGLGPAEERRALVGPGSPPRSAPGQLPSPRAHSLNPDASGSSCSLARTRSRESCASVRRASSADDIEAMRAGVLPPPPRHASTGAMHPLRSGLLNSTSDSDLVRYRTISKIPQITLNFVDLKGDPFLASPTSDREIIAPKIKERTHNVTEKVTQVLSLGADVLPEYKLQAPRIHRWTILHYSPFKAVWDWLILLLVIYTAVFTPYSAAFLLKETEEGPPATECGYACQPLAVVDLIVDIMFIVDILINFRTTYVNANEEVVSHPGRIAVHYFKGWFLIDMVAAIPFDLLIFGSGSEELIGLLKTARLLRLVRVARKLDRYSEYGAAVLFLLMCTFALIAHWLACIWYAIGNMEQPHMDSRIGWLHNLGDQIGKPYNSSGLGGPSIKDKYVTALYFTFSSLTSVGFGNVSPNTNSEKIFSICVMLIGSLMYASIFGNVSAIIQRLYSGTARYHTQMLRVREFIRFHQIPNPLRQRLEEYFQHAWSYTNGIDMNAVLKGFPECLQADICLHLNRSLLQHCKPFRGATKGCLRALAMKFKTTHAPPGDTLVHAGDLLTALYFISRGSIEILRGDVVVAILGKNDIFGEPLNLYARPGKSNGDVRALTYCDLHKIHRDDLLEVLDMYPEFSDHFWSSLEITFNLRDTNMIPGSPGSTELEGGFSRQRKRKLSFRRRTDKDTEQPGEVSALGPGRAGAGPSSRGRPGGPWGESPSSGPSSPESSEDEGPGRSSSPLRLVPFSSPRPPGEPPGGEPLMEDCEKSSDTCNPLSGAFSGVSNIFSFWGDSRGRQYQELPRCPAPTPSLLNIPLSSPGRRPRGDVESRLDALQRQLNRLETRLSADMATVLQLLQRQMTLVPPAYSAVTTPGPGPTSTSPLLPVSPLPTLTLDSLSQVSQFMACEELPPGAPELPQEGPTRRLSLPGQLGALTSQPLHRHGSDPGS
KCNQ1 act: potentiators or activators of human KCNQ1 potassium channel. B-score at 10 µM. hit rate 0.35% among 310,000. CHO-K1 KCNQ1, thallium flux FluxOR fluorescence; active compounds read high. AID 2648. P51787;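 active means fluorescence ratio B-score, a plate-corrected score, at least three library SD, with initial intensity B-score within 5 SD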
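assay system = KCNQ1-transfected CHO-K1 cells | medium = assay buffer with matched DMSO | probe or stimulus = depolarizing K+/Tl+ stimulus, K2SO4 and Tl2SO4 each 12.5 mM in 5x stock | dosing = single dose | incubation = dye 90 min, compound 20 min, room temperature | detection = kinetic FluxOR fluorescence, 10 s baseline plus 110 s post-stimulus | evaluation = ratio B score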
KCNQ1 inh: inhibitors of human KCNQ1 potassium channel | P51787 | CHO-K1 KCNQ1, FluxOR thallium flux fluorescence; active compounds read high | B-score at 10 µM | hit rate 1.3% among 310,000 | AID 2642;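 active means compounds whose thallium flux B-score, printed positive for inhibition, exceeds three library SD while starting fluorescence stays within three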;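 further: channel opened by potassium depolarization with thallium stimulus after 20 min compound exposure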
KCNK9 block: human KCNK9 channel inhibition. hit rate 1.2% among 310,000. B-score at 10 µM. AID 488922. HEK293 KCNK9, FluxOR thallium flux fluorescence; active compounds read low. Q9NPC2;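 active means ratio B-score over 3 SD below the library mean, with starting fluorescence within 5 SD of its mean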;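 further: negative B-score means less thallium flux so channel inhibition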
KCC2 mod: modulates chloride dependent transport by human KCC2; Q9H2X9; KCC2 cells, thallium flux FluoZin-2 fluorescence; B-score of Tl+ flux slope (higher = more flux/activation; lower = inhibition) at 10 µM; hit rate 2.2% among 190,000; AID 1456;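 active means thallium flux slope and its plate-corrected score both differing from the plate sample mean at a set confidence after two filtering rounds, in either direction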;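 further: slope of fluorescence scaled to starting intensity during 10 to 20 s after thallium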
Hits are given with their value; n = inactive; x = no result shown. Only some compounds are listed: those with a hit (about 4.1% of all), similar ones and a draw of the others.

SMILES | KCNK3 inh | hERG rescue | KCNQ1 act | KCNQ1 inh | KCNK9 block | KCC2 mod
O=C1NC(=Nc2ccccc2Cl)S/C1=C\c1cccc([N+](=O)[O-])c1O | n | n | n | 6 | n | x
COc1cnc(-c2ccccn2)nc1Oc1ccc(Cl)c2ccccc12 | n | n | n | n | -8.06 | n
Cc1ccc(S(=O)(=O)N2CCN(c3ccccc3)CC2)s1 | n | x | x | x | x | x
Cc1cccn2c(=O)c(/C=C(\C#N)C(=O)NCc3ccco3)c(N3CCCCC3)nc12 | n | n | n | n | n | n
O=C(NC(=S)Nc1ccc(Br)cn1)c1cccnc1 | n | n | n | n | n | n
CCCCCSc1nnc2c(n1)OC(c1cccn1C)N(C(C)=O)c1ccccc1-2 (centres undefined) | n | n | n | n | -9.7 | n
N#Cc1c(-c2ccccc2Cl)cc(-c2ccccc2)nc1Br | n | n | n | 9 | n | n
CCOc1cc2[nH]c(=S)n(C3CC3)c(=O)c2cc1OCC | n | n | n | n | n | n
CCCCn1nc(NC(=O)c2cccs2)c2cc3cc(OC)ccc3nc21 | n | n | n | n | n | n
CC(=O)c1ccc(OCc2cc(C(=O)NCCn3nc(C)cc3C)no2)cc1 | n | n | n | n | n | x
CCOC(=O)N1CCN(c2ncnc3scc(-c4ccccc4)c23)CC1 | n | n | n | n | n | x
O=C(COc1ccc(Cl)cc1Cl)N(Cc1ccco1)C1CCS(=O)(=O)C1 (centres undefined) | n | n | n | n | -6.96 | x
Clc1ccc(-c2csc(N3CCc4ccccc4C3)n2)cc1 | n | n | 10 | n | n | x
CCCc1cc2c(cc1NC(=O)c1ccc(C(C)(C)C)cc1)OCO2 | n | n | n | n | -7.75 | n
Cc1ccc(-n2cc(CN3CCN(c4ccccn4)CC3)c(-c3ccc(F)cc3)n2)cc1 | n | n | n | 6 | n | x
CCOc1ccc(S(=O)(=O)Oc2ccc3ccccc3c2)cc1 | n | n | n | 6 | n | n
COC(=O)c1c(NC(=O)CSc2nnnn2-c2ccc3c(c2)OCO3)sc(C)c1C | n | n | n | n | -6.89 | n
O=S(=O)(Nc1cc(S(=O)(=O)N2CCOCC2)ccc1Cl)c1ccccc1 | n | x | x | x | x | x
CCCCC(CC)C(=O)Nc1ccc(Nc2ccccc2)cc1 (centres undefined) | n | n | n | n | -6.7 | n
Fc1ccc(-n2nnc(-c3cccnc3)n2)cc1 | n | n | n | n | n | n
COc1ccc(Cl)cc1NC(=O)C/C(C)=N/NC(=O)COc1ccc(C)cc1 | n | n | n | n | n | x
CCN(C(=O)COC(=O)C(Cc1ccccc1)N1C(=O)c2ccccc2C1=O)C1CCS(=O)(=O)C1 (centres undefined) | n | n | 8 | n | n | n
COc1cccc(C(=O)NNC(=O)C(=O)Nc2ccc(OC)cc2OC)c1 | n | 12.4 | 19 | n | n | x
CCn1c(CNC(=O)c2ccc3c(c2)OCO3)nnc1SCC(=O)Nc1cc(C)ccc1OC | n | n | n | 8 | n | n
Cc1cc(NC(=O)CSc2nnc(CNC(=O)c3c(F)cccc3F)o2)no1 | n | n | n | n | n | x
SMILES | KCNK3 inh | hERG rescue | KCNQ1 act | KCNQ1 inh | KCNK9 block | KCC2 mod
O=[N+]([O-])c1ccc(O)c(Nc2ncnc3ccc(Br)cc23)c1 | n | n | n | 7 | n | n
COc1ccc(N(CC(=O)NC2CC3CCC2C3)S(=O)(=O)c2ccc(C)cc2)cc1OC (centres undefined) | n | n | n | n | n | x
COCCOC(=O)c1c(C)oc2ccc(OS(C)(=O)=O)cc12 | n | n | n | n | n | n
CCOC(O)[C@H]1N[C@@H](c2ccc(Cl)cc2)[C@@H]([N+](=O)[O-])[C@@H]1c1ccccc1 (some centres undefined) | n | n | n | n | -7.1 | n
Nc1nc(N)nc(-c2cc(Cl)ccc2Cl)n1 | n | n | n | n | n | x
CC(C(=O)NC1CCCCCC1)c1ccc([N+](=O)[O-])cc1 (centres undefined) | n | n | n | n | n | x
Cc1ccc(O)c(C(=O)c2cnc3c(c2)CN(C)C(=O)N3)c1 | n | n | n | n | n | n
CCOC(=O)CSc1c(-c2ccc(Cl)cc2)[nH]c2ccccc12 | n | n | n | n | n | n
CCCNC(=O)c1nnsc1S(=O)c1ccc(Cl)cc1 (centres undefined) | n | n | n | n | n | n
CCOC(=O)C1CCCN(C2=NC(=O)/C(=C/c3ccc(OC)cc3)S2)C1 (centres undefined) | n | n | n | n | n | x
CCN1/C(=C/C=C/c2oc3ccc4ccccc4c3[n+]2CC)Oc2ccc3ccccc3c21 | x | n | n | 10 | n | x
CCCN(CCC)C(=S)NC(=O)c1ccc(-c2ccccc2)cc1 | n | 19 | 9 | n | n | x
S=C(Nc1ccc(Cl)cc1)NC1CC2CCCC(C1)N2C1CCCC1 (centres undefined) | n | 5.6 | n | n | n | x
O=C(COC(=O)/C=C/c1ccc(OC(F)F)cc1)Nc1ccc2[nH]c(=O)[nH]c2c1 | n | x | x | x | x | x
CCCCNS(=O)(=O)c1ccc2nc(SCC(=O)Nc3sccc3C#N)[nH]c2c1 | n | n | n | 11 | n | x
COc1ccc(C(=O)CC(=O)C(=O)Nc2ccc(C)cc2Cl)cc1 | n | 55.8 | n | n | n | x
Cc1nn(CC(=O)Nc2ccc3c(c2)OCCO3)c(C)c1[N+](=O)[O-] | n | x | x | x | x | x
S=c1[nH]nc(-c2ccccc2)n1/N=C/C=C/c1ccco1 | n | n | n | n | n | n
CC(=O)Nc1ccc(S(=O)(=O)N2CCN(c3nc(NC4CCCC4)c4ccccc4n3)CC2)cc1 | n | n | n | 6 | n | n
CCOC(=O)CN1NC2(CCC(C(C)(C)C)CC2)NC1=S (centres undefined) | n | 8.7 | n | n | n | n
CNc1sc(C(=O)c2ccc(F)cc2)c(N)c1-c1nc2ccccc2s1 | n | n | n | n | n | 9.9
Cc1sc2ncnc(N3CCN(Cc4ccccc4)CC3)c2c1-c1ccc(F)cc1 | n | n | n | n | n | x
COc1ccc(OC)c(C2=C/C(=C/c3ccccn3)C(=O)O2)c1 | n | n | n | n | -7.6 | n
Cc1ccc2[nH]c(CNC(=O)c3ccccc3F)cc2c1 | n | n | n | n | n | x
COc1cc(NC(=O)CN2C(=O)CN(C)C2=O)c(C)cc1[N+](=O)[O-] | n | n | n | n | n | n
SMILES | KCNK3 inh | hERG rescue | KCNQ1 act | KCNQ1 inh | KCNK9 block | KCC2 mod
Cc1cccc2c1cnn2C(=O)CCC(=O)N1CCC(C)CC1 | n | n | n | n | n | x
CCC(C(=O)NC1CCCCC1)N(Cc1cccs1)C(=O)c1snc(C(N)=O)c1N (centres undefined) | n | n | n | 6 | n | n
NC(N)=NN=C1CCCCCCCCCCC1 | n | n | n | 7 | n | n
NS(=O)(=O)c1cccc(NC(=O)COC(=O)c2ccccc2SCC(=O)N2CCCC2)c1 | n | x | x | x | x | x
CN(CC(=O)Nc1cccc(F)c1)C(=O)c1cc([N+](=O)[O-])ccc1N1CCOCC1 | n | n | n | n | n | x
CC(=O)c1ccc(OCC(=O)OCC(=O)N(CC(C)C)c2c(N)n(Cc3ccccc3)c(=O)[nH]c2=O)cc1 | n | x | x | x | x | x
CN=C1S/C(=C\c2cccc(Cl)c2Cl)C(=O)N1C | n | n | n | n | n | x
O=C(COC(=O)CCCc1nc2ccccc2s1)NC(=O)NCc1ccco1 | n | 6.4 | n | n | n | n
